According to article PMC4806784 (Investigational new drugs, 2015):
Where two headings read alike, the source gives them in different places.

Format: in vivo, human
Details: for AUC(0-t) / Cmax / Tmax / half-life / concentration at 12 h: plasma; for Tmax: median (range); for concentration at 12 h: C12h
Summary of the method: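 Test compound was given as oral capsules with […] water after a 2-h fast, BID Q12hr, 3–6 patients per dose level. Docetaxel 60 mg/m2 was a 1-h IV infusion 2 h beforehand. […] was sampled on Cycle 1 Day 1 (predose, 0.5–24 h after dose 1) and Day 2 (predose, 0.5–44 h after dose 4). Analysis was non-compartmental, with AUC by linear-up/log-down trapezoidal method and Cmax/Tmax by inspection.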

O=C(O)[C@]1(Cc2cccc(Nc3nccs3)n2)CC[C@@H](Oc2cccc(Cl)c2F)CC1 [MK-5108]
mean target trough concentration of 2 μM (Panel 2 (CT with docetaxel), any tested dose level): not achieved | dose proportionality of AUC0-12h and Cmax (following the first dose): less than dose proportionally | dose proportionality of AUC0-12h and Cmax (following the fourth dose, 100 to 1800 mg (Q12hr)): roughly dose proportionally | dose proportionality of serum concentration at 12 hours post dose (trough) (human, in vivo): roughly dose proportionally | shape of mean plasma concentration decline (human, in vivo): biphasic decline | AUC(0-t) (human, iv, 60 mg/m2, AUC0-12h, 100 mg/day, Panel 2 (CT, docetaxel 60 mg/m^2 IV), Dose 1): 7.9 ± 2 µM·h | AUC(0-t) (human, iv, 60 mg/m2, AUC0-12h, 100 mg/day, Panel 2 (CT, docetaxel 60 mg/m^2 IV), Dose 4): 10.8 ± 3.3 µM·h | AUC(0-t) (human, iv, 60 mg/m2, AUC0-12h, 150 mg/day, Panel 2 (CT, docetaxel 60 mg/m^2 IV), Dose 1): 15 ± 9.2 µM·h | AUC(0-t) (human, iv, 60 mg/m2, AUC0-12h, 150 mg/day, Panel 2 (CT, docetaxel 60 mg/m^2 IV), Dose 4): 16.4 ± 8.9 µM·h | AUC(0-t) (human, iv, 60 mg/m2, AUC0-12h, 225 mg/day, Panel 2 (CT, docetaxel 60 mg/m^2 IV), Dose 1): 18.5 ± 6.2 µM·h | AUC(0-t) (human, iv, 60 mg/m2, AUC0-12h, 225 mg/day, Panel 2 (CT, docetaxel 60 mg/m^2 IV), Dose 4): 23.4 ± 8.8 µM·h | Cmax (human, iv, 60 mg/m2, Cmax, 100 mg/day, Panel 2 (CT, docetaxel 60 mg/m^2 IV), Dose 1): 2.3 ± 1.2 µM | Cmax (human, iv, 60 mg/m2, Cmax, 100 mg/day, Panel 2 (CT, docetaxel 60 mg/m^2 IV), Dose 4): 2.2 ± 1 µM | Cmax (human, iv, 60 mg/m2, Cmax, 150 mg/day, Panel 2 (CT, docetaxel 60 mg/m^2 IV), Dose 1): 3.5 ± 2 µM | Cmax (human, iv, 60 mg/m2, Cmax, 150 mg/day, Panel 2 (CT, docetaxel 60 mg/m^2 IV), Dose 4): 3.2 ± 1.7 µM | Cmax (human, iv, 60 mg/m2, Cmax, 225 mg/day, Panel 2 (CT, docetaxel 60 mg/m^2 IV), Dose 1): 5 ± 0.8 µM | Cmax (human, iv, 60 mg/m2, Cmax, 225 mg/day, Panel 2 (CT, docetaxel 60 mg/m^2 IV), Dose 4): 5.3 ± 1.7 µM | Tmax (human, iv, 60 mg/m2, Tmax, 100 mg/day, Panel 2 (CT, docetaxel 60 mg/m^2 IV), Dose 1): 2 h | Tmax (human, iv, 60 mg/m2, Tmax, 100 mg/day, Panel 2 (CT, docetaxel 60 mg/m^2 IV), Dose 4): 4 h | Tmax (human, iv, 60 mg/m2, Tmax, 150 mg/day, Panel 2 (CT, docetaxel 60 mg/m^2 IV), Dose 1): 3.5 h | Tmax (human, iv, 60 mg/m2, Tmax, 150 mg/day, Panel 2 (CT, docetaxel 60 mg/m^2 IV), Dose 4): 5 h | Tmax (human, iv, 60 mg/m2, Tmax, 225 mg/day, Panel 2 (CT, docetaxel 60 mg/m^2 IV), Dose 1): 2 h | Tmax (human, iv, 60 mg/m2, Tmax, 225 mg/day, Panel 2 (CT, docetaxel 60 mg/m^2 IV), Dose 4): 3 h | half-life (human, iv, 60 mg/m2, t1/2, 100 mg/day, Panel 2 (CT, docetaxel 60 mg/m^2 IV), Dose 4): 810 ± 636 min | half-life (human, iv, 60 mg/m2, t1/2, 150 mg/day, Panel 2 (CT, docetaxel 60 mg/m^2 IV), Dose 4): 606 ± 300 min | half-life (human, iv, 60 mg/m2, t1/2, 225 mg/day, Panel 2 (CT, docetaxel 60 mg/m^2 IV), Dose 4): 552 ± 306 min | concentration at 12 h (human, iv, 100 mg/day, Panel 2 (CT, docetaxel 60 mg/m^2 IV), Dose 1): 150 ± 120 nM | concentration at 12 h (human, iv, 100 mg/day, Panel 2 (CT, docetaxel 60 mg/m^2 IV), Dose 4): 210 ± 100 nM | concentration at 12 h (human, iv, 150 mg/day, Panel 2 (CT, docetaxel 60 mg/m^2 IV), Dose 1): 330 ± 220 nM | concentration at 12 h (human, iv, 150 mg/day, Panel 2 (CT, docetaxel 60 mg/m^2 IV), Dose 4): 510 ± 370 nM | concentration at 12 h (human, iv, 225 mg/day, Panel 2 (CT, docetaxel 60 mg/m^2 IV), Dose 1): 460 ± 260 nM | concentration at 12 h (human, iv, 225 mg/day, Panel 2 (CT, docetaxel 60 mg/m^2 IV), Dose 4): 660 ± 620 nM | AUC(0-t) (human, oral, 200 mg/day, AUC0-12h, Panel 1 (MT), Dose 1): 17.5 ± 5.6 µM·h | AUC(0-t) (human, oral, 200 mg/day, AUC0-12h, Panel 1 (MT), Dose 4): 31.2 ± 16.3 µM·h | concentration at 12 h (human, oral, 200 mg/day, Panel 1 (MT), Dose 1): 350 ± 50 nM | concentration at 12 h (human, oral, 200 mg/day, Panel 1 (MT), Dose 4): 1920 ± 1910 nM | Cmax (human, oral, 200 mg/day, Cmax, Panel 1 (MT), Dose 1): 3.9 ± 0.7 µM | Cmax (human, oral, 200 mg/day, Cmax, Panel 1 (MT), Dose 4): 4.8 ± 1 µM | Tmax (human, oral, 200 mg/day, Tmax, Panel 1 (MT), Dose 1): 4 h | Tmax (human, oral, 200 mg/day, Tmax, Panel 1 (MT), Dose 4): 4 h | half-life (human, oral, 200 mg/day, t1/2, 200 mg/day, Panel 1 (MT), Dose 4): 558 ± 72 min | AUC(0-t) (human, oral, 400 mg/day, AUC0-12h, Panel 1 (MT), Dose 1): 27 ± 12.2 µM·h | AUC(0-t) (human, oral, 400 mg/day, AUC0-12h, Panel 1 (MT), Dose 4): 75.7 ± 46.2 µM·h | concentration at 12 h (human, oral, 400 mg/day, Panel 1 (MT), Dose 1): 250 ± 130 nM | concentration at 12 h (human, oral, 400 mg/day, Panel 1 (MT), Dose 4): 2020 ± 1520 nM | Cmax (human, oral, 400 mg/day, Cmax, Panel 1 (MT), Dose 1): 6.7 ± 2.4 µM | Cmax (human, oral, 400 mg/day, Cmax, Panel 1 (MT), Dose 4): 11 ± 5.3 µM | Tmax (human, oral, 400 mg/day, Tmax, Panel 1 (MT), Dose 1): 2 h | Tmax (human, oral, 400 mg/day, Tmax, Panel 1 (MT), Dose 4): 6 h | half-life (human, oral, 400 mg/day, t1/2, 400 mg/day, Panel 1 (MT), Dose 4): 522 ± 402 min | AUC(0-t) (human, oral, 800 mg/day, AUC0-12h, Panel 1 (MT), Dose 1): 69 ± 41.9 µM·h | AUC(0-t) (human, oral, 800 mg/day, AUC0-12h, Panel 1 (MT), Dose 4): 95.5 ± 44.9 µM·h | concentration at 12 h (human, oral, 800 mg/day, Panel 1 (MT), Dose 1): 1680 ± 1910 nM | concentration at 12 h (human, oral, 800 mg/day, Panel 1 (MT), Dose 4): 4530 ± 2680 nM | Cmax (human, oral, 800 mg/day, Cmax, Panel 1 (MT), Dose 1): 19.5 ± 5.5 µM
